# Assay results: ChEMBL document CHEMBL5131398, “Novel nucleocapsid protein-targeting phenanthridine inhibitors of SARS-CoV-2” (Eur J Med Chem, 2022)
# pEC50: −log10 of the molar value.
# Experiments:
# SARS-CoV-2 [1] = assay: Antiviral activity against Severe acute respiratory syndrome coronavirus 2 infected in African green monkey Vero E6 cells assessed as inhibition of viral cytopathic effect at 0.064 uM incubated for 72 hrs by CCK8 assay relative to control; type: functional; parameters: scale not given: the % may be the effect or the level left
# SARS-CoV-2 [2] = assay: Antiviral activity against Severe acute respiratory syndrome coronavirus 2 infected in African green monkey Vero E6 cells assessed as inhibition of viral cytopathic effect at 8 uM incubated for 72 hrs by CCK8 assay relative to control; type: functional; parameters: scale not given: the % may be the effect or the level left
# SARS-CoV-2 [3] = assay: Antiviral activity against Severe acute respiratory syndrome coronavirus 2 infected in African green monkey Vero E6 cells assessed as inhibition of viral cytopathic effect at 40 uM incubated for 72 hrs by CCK8 assay relative to control; type: functional; parameters: scale not given: the % may be the effect or the level left
# SARS-CoV-2 [4] = assay: Antiviral activity against Severe acute respiratory syndrome coronavirus 2 infected in African green monkey Vero E6 cells assessed as inhibition of viral cytopathic effect at 1.6 uM incubated for 72 hrs by CCK8 assay relative to control; type: functional; parameters: scale not given: the % may be the effect or the level left
# SARS-CoV-2 [5] = assay: Antiviral activity against Severe acute respiratory syndrome coronavirus 2 infected in African green monkey Vero E6 cells assessed as inhibition of viral cytopathic effect at 200 uM incubated for 72 hrs by CCK8 assay relative to control; type: functional; parameters: scale not given: the % may be the effect or the level left
# Vero C1008 = assay: Cytotoxicity against African green monkey Vero E6 cells assessed as reduction in cell viability incubated for 72 hrs by CCK8 assay; type: toxicity, cell-based; details: chlorocebus sabaeus, vero c1008, 72 h
# Summary of the method: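 Vero E6 cells were seeded and grown overnight, then exposed to a range of compound concentrations for 72 h. Viability was read by CCK8. Triplicate.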
# SARS-CoV-2 [6] = assay: Antiviral activity against Severe acute respiratory syndrome coronavirus 2 infected in African green monkey Vero E6 cells assessed as inhibition of viral cytopathic effect at 0.32 uM incubated for 72 hrs by CCK8 assay relative to control; type: functional; parameters: scale not given: the % may be the effect or the level left
# SARS-CoV-2 [7] = assay: Antiviral activity against Severe acute respiratory syndrome coronavirus 2 infected in African green monkey Vero E6 cells assessed as reduction in viral RNA copies at 100 uM incubated for 48 hrs by RT-qPCR analysis relative to control; type: functional; parameters: scale not given: the % may be the effect or the level left
# SARS-CoV-2 [8] = assay: Antiviral activity against Severe acute respiratory syndrome coronavirus 2 infected in African green monkey Vero E6 cells assessed as reduction in viralN-terminal 6-histidine tagged RNA copies at 12.5 uM incubated for 48 hrs by RT-qPCR analysis relative to control; type: functional; parameters: scale not given: the % may be the effect or the level left
# SARS-CoV-2 [9] = assay: Antiviral activity against Severe acute respiratory syndrome coronavirus 2 infected in African green monkey Vero E6 cells assessed as inhibition of viral cytopathic effect incubated for 72 hrs by CCK8 assay; type: functional, organism-based; details: Severe acute respiratory syndrome coronavirus 2, Vero C1008, 72 h
# SARS-CoV-2 [10] = assay: Antiviral activity against Severe acute respiratory syndrome coronavirus 2 infected in African green monkey Vero E6 cells assessed as reduction in viral RNA copies at 3.125 uM incubated for 48 hrs by RT-qPCR analysis relative to control; type: functional; parameters: scale not given: the % may be the effect or the level left
# SARS-CoV-2 [11] = assay: Antiviral activity against Severe acute respiratory syndrome coronavirus 2 infected in African green monkey Vero E6 cells assessed as reduction in viral RNA copies at 6.25 uM incubated for 48 hrs by RT-qPCR analysis relative to control; type: functional; parameters: scale not given: the % may be the effect or the level left
# SARS-CoV-2 [12] = assay: Antiviral activity against Severe acute respiratory syndrome coronavirus 2 infected in African green monkey Vero E6 cells assessed as reduction in viral RNA copies at 50 uM incubated for 48 hrs by RT-qPCR analysis relative to control; type: functional; parameters: scale not given: the % may be the effect or the level left
Structure (SMILES),Activity (SARS-CoV-2 [1]),Activity (SARS-CoV-2 [2]),Activity (SARS-CoV-2 [3]),Activity (SARS-CoV-2 [4]),Activity (SARS-CoV-2 [5]),CC50 (Vero C1008),Activity (SARS-CoV-2 [6]),Activity (SARS-CoV-2 [7]),Activity (SARS-CoV-2 [8]),pEC50 (SARS-CoV-2 [9]),Activity (SARS-CoV-2 [10]),Activity (SARS-CoV-2 [11]),Activity (SARS-CoV-2 [12])
CCC(CC)COC(=O)[C@H](C)N[P@](=O)(OC[C@H]1O[C@@](C#N)(c2ccc3c(N)ncnn23)[C@H](O)[C@@H]1O)Oc1ccccc1,16.557%,103.72%,97.265%,56.674%,81.893%,> 200 µM,22.283%,–,–,–,–,–,–
CCN1Cc2cc(OC)c(OC)cc2-c2cccc(N)c21,42.07%,73.32%,87.56%,69.61%,97.85%,> 200 µM,44.04%,72.33%,61.27%,5.43,45.99%,53.79%,76.41%
CCN1Cc2cc(OC)c(OC)cc2-c2cccc(NC(=O)C(F)(F)F)c21,49.07%,82.36%,87.41%,84.14%,99.6%,> 200 µM,66.95%,97.83%,68.79%,5.66,56.23%,54.85%,68.9%
